# Experimental data reported in ChEMBL document CHEMBL1156175, “Synthesis, molecular modeling and biological evaluation of PSB as targeted antibiotics” (Bioorg Med Chem, 2010).
# Experiments:
# [1] = biological target: T1, 3-oxoacyl-[acyl-carrier-protein] synthase 3 (Escherichia coli, UniProt C3TDZ2); assay: Inhibition of Escherichia coli KAS3 after 1 min assessed as incorporation of 3H signal in the final product by liquid scintillation counter; settings: in the assay text read “after 25 mins” for “after 1 min”
# T1 sequence (C3TDZ2 whole entry): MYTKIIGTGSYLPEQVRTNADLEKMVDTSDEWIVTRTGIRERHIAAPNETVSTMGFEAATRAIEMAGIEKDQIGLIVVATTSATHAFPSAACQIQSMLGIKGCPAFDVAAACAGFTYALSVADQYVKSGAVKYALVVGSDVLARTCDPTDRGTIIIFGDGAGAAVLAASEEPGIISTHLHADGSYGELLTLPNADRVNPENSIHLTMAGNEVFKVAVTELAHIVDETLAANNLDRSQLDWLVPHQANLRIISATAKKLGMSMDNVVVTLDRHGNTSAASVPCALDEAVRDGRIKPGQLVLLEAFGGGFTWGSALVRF
# Summary of the method: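 His-tagged ecKAS III expressed in E. coli BL21(DE3) (pET30) and purified on Ni–NTA. Reaction in 20 mM sodium phosphate pH 7.0, 0.5 mM DTT, 0.25 mM MgCl₂ with holo-ACP and 1 nM enzyme, preincubated 1 min. Started with acetyl-CoA, NADH and NADPH (0.5 mM each for the last two); run 25 min. Stopped with ice-cold TCA; protein pellet washed and dissolved in NaOH; ³H incorporation read by liquid scintillation. Inhibitors added from DMSO stock, final DMSO ≤2%.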
# [2] = biological target: T1, 3-oxoacyl-[acyl-carrier-protein] synthase 3; assay: Inhibition of Escherichia coli KAS3 after 25 mins assessed as incorporation of 3H signal in the final product by liquid scintillation counter
# Escherichia coli = assay: Antibacterial activity against Escherichia coli ATCC 35218 after 24 hrs by colorimetric method using dye MTT; format: functional; settings: ATCC 35218, 24 h
# Summary of the method: (§1)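 Mueller–Hinton broth microdilution; compounds from DMSO stock (50 μg/mL) serially diluted in medium; inoculum approx. 10⁵ cfu/mL; 37 °C for 24 h. After visual MIC reading, PBS (0.01 mol/L, pH 7.4) containing 2 mg/mL MTT added, incubated 4–5 h at room temperature, then 12 h at room temperature; OD read at 550 nm. MIC is the average of triplicates.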
# Pseudomonas aeruginosa = assay: Antibacterial activity against Pseudomonas aeruginosa ATCC 13525 after 24 hrs by colorimetric method using dye MTT; format: functional; settings: ATCC 13525, 24 h; summary of the method: as §1
# Bacillus subtilis = assay: Antibacterial activity against Bacillus subtilis ATCC 6633 after 24 hrs by colorimetric method using dye MTT; format: functional; settings: ATCC 6633, 24 h; summary of the method: as §1
# Staphylococcus aureus = assay: Antibacterial activity against Staphylococcus aureus ATCC 6538 after 24 hrs by colorimetric method using dye MTT; format: functional; settings: ATCC 6538, 24 h; summary of the method: as §1
SMILES,IC50 [1] [µM],IC50 [2] [µM],MIC (Escherichia coli) [µg/mL],MIC (Pseudomonas aeruginosa) [µg/mL],MIC (Bacillus subtilis) [µg/mL],MIC (Staphylococcus aureus) [µg/mL]
Cc1ccc(C(=O)NCC(C)/N=C/c2cc(I)cc(I)c2O)c(O)c1 (stereo unspecified),26.5,–,–,–,–,–
CC(CNC(=O)c1cc(Br)ccc1O)/N=C/c1cc(Cl)cc(Cl)c1O (stereo unspecified),–,19.6,–,–,–,–
CC(CNC(=O)c1cc(Br)ccc1O)/N=C/c1cc(Cl)ccc1O (stereo unspecified),–,> 121,–,–,–,–
Cc1ccc(C(=O)NCC(C)/N=C/c2cc(Cl)ccc2O)c(O)c1 (stereo unspecified),24.9,–,–,–,–,–
CC(CNC(=O)c1cc(Br)ccc1O)/N=C/c1cc(I)ccc1O (stereo unspecified),–,18.5,–,–,–,–
CC(CNC(=O)c1ccccc1O)/N=C/c1ccccc1O (stereo unspecified),27.3,–,–,–,–,–
CC(CNC(=O)c1ccccc1O)/N=C/c1cc(Br)cc(Br)c1O (stereo unspecified),6.86,–,25,0.78,12.5,6.25
Cc1ccc(C(=O)NCC(C)/N=C/c2cc(F)ccc2O)c(O)c1 (stereo unspecified),–,17.1,6.25,> 50,3.13,12.5
CC(CNC(=O)c1cc(Br)ccc1O)/N=C/c1ccccc1O (stereo unspecified),–,> 133,–,–,–,–
CC(CNC(=O)c1ccccc1O)/N=C/c1c(O)ccc2ccccc12 (stereo unspecified),56.7,–,–,–,–,–
CC(CNC(=O)c1cc(Br)ccc1O)/N=C/c1c(O)ccc2ccccc12 (stereo unspecified),25.6,–,–,–,–,–
CC(CNC(=O)c1ccccc1O)/N=C/c1cc(F)ccc1O (stereo unspecified),38.3,–,–,–,–,–
Cc1ccc(C(=O)NCC(C)/N=C/c2cc(Cl)cc(Cl)c2O)c(O)c1 (stereo unspecified),4.59,–,3.13,25,1.56,6.25
CC(CNC(=O)c1cc(Br)ccc1O)/N=C/c1cc(Br)cc(Br)c1O (stereo unspecified),> 93.5,–,–,–,–,–
Cc1ccc(C(=O)NCC(C)/N=C/c2c(O)ccc3ccccc23)c(O)c1 (stereo unspecified),–,12.9,12.5,> 50,6.25,> 50
CC(CNC(=O)c1cc(Br)ccc1O)/N=C/c1cc(F)ccc1O (stereo unspecified),56,–,–,–,–,–
CC(CNC(=O)c1ccccc1O)/N=C/c1cc(I)cc(I)c1O (stereo unspecified),4.65,–,> 50,6.25,12.5,12.5
CC(CNC(=O)c1cc(Br)ccc1O)/N=C/c1cc(I)cc(I)c1O (stereo unspecified),> 79.5,–,–,–,–,–
Cc1ccc(C(=O)NCC(C)/N=C/c2cc(Br)ccc2O)c(O)c1 (stereo unspecified),–,16.2,–,–,–,–
CC(CNC(=O)c1cc(Br)ccc1O)/N=C/c1cc(Br)ccc1O (stereo unspecified),36.6,–,–,–,–,–
Cc1ccc(C(=O)NCC(C)/N=C/c2ccccc2O)c(O)c1 (stereo unspecified),25.2,–,–,–,–,–
NC[C@H]1O[C@H](O[C@H]2[C@H](O)[C@@H](O[C@H]3O[C@H](CO)[C@@H](O)[C@H](N)[C@H]3O)[C@H](N)C[C@@H]2N)[C@H](O)[C@@H](O)[C@@H]1O [KANAMYCIN],–,–,3.13,3.13,1.56,1.56
Cc1ccc(C(=O)NCC(C)/N=C/c2cc(Br)cc(Br)c2O)c(O)c1 (stereo unspecified),–,11.4,0.78,12.5,3.13,> 50
CC(CNC(=O)c1ccccc1O)/N=C/c1cc(Br)ccc1O (stereo unspecified),–,16,–,–,–,–
Cc1ccc(C(=O)NCC(C)/N=C/c2cc(I)ccc2O)c(O)c1 (stereo unspecified),–,1.03,0.39,3.13,1.56,1.56
CC(CNC(=O)c1ccccc1O)/N=C/c1cc(I)ccc1O (stereo unspecified),–,1.84,6.25,3.13,0.78,12.5
CC(CNC(=O)c1ccccc1O)/N=C/c1cc(Cl)cc(Cl)c1O (stereo unspecified),0.844,–,0.39,0.2,1.56,3.13
CC(CNC(=O)c1ccccc1O)/N=C/c1cc(Cl)ccc1O (stereo unspecified),–,16.4,12.5,3.13,> 50,> 50
